Shown are actives, neighbours in structure and some others; about 4.6% of the full set was active somewhere.
M18AAP inhibitor: PfM18AAP inhibitors, malaria aminopeptidase, primary screen, biochemical, QFRET, recombinant enzyme | M18 aspartyl aminopeptidase (Plasmodium falciparum 3D7) | H-Glu-NHMec fluorogenic cleavage | inhibition, % at 7.35 µM | 290,000 tested, 1.2% active | AID 1822, 2009;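 active = inhibition above the campaign mean inhibition over all tested compounds plus 3 SD, cut at about 28% in these data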;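 also: 0% = plate median of test compound wells and 100% = 2 mM ZnCl2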
HDAC3 inh: HDAC3 deacetylase inhibitors, primary screen, biochemical, fluorescence, cell-free homogeneous | recombinant HDAC3, fluorogenic peptide/trypsin coupled | AID 2718, 2010 | 320,000 tested, 0.15% active | inhibition, % at 8.3 µM | Histone deacetylase 3 (Homo sapiens), O15379; in the data active = inhibition above about 26%, passing the limit was not always enough; inconclusive = no clear call, values can overlap the other calls
Rtt109 Vps75: inhibitors of C. albicans Rtt109/Vps75 HAT, primary screen, biochemical, ThioGlo CoA-SH fluorescence, plate reader; Histone acetyltransferase RTT109 (Candida albicans (strain SC5314 / ATCC MYA-2876)), …; inhibition, % at 34.9 µM; purified Rtt109/Vps75, 4 h; AID 540336, 2011; 330,000 tested, 0.16% active;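 active = inhibition of at least 50% in every replicate; inconclusive = best replicate reaches 50% inhibition but some replicates fall short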
Target sequence (Q5AAJ8 whole entry, looked up): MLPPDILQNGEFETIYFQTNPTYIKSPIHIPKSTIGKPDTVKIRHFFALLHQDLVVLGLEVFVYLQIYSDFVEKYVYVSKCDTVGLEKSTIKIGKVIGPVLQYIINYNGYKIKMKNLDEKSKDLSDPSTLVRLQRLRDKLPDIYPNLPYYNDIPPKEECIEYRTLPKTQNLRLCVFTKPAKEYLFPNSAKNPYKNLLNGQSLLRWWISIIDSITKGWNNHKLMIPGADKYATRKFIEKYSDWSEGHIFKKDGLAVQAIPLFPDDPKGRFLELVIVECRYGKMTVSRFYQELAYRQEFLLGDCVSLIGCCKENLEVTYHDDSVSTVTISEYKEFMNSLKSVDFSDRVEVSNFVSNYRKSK
ALR inh: inhibitors of human ALR sulfhydryl oxidase, primary screen, biochemical, H2O2 detection, HRP-luminol luminescence, single point | FAD-linked sulfhydryl oxidase ALR (Homo sapiens), P55789 | purified ALR, DTT oxidation | inhibition, % (test concentration not listed) | 290,000 tested, 3.8% active | AID 485317, 2010;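 active = mean replicate inhibition above about 79%, with every replicate also reaching it, limit read from the data; inconclusive = only one of the two criteria met; inactive = mean below limit and not every replicate reaching it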
UCH37 DUB inh: inhibitors of human UCH37 deubiquitinase, primary screen, biochemical, Ub-AMC cleavage, fluorescence | Ubiquitin carboxyl-terminal hydrolase isozyme L5 (Homo sapiens), Q9Y5K5 | purified proteasome/UCH37 | inhibition, % (test concentration not listed) | 330,000 tested, 0.33% active | AID 588478, 2011;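 active = mean inhibition over replicate wells above about 20%, limit read from the data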;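 also: 0% = compound-free wells with enzyme and 100% = wells lacking proteasome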
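Signal – fluorescence, ex 355 nm, em 460 nm · System – Proteasome-bound UCH37 · Input – 0.15 nM proteasome as dispensed · Timing – 30 min preincubation with enzyme, 25 min cleavage at room temperature · Read-out basis – percent inhibition of cleavage signal versus uninhibited and no-proteasome wells · Medium – Tris-HCl pH 7.4 with ATP-MgCl2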
FAS TE block: FAS thioesterase domain inhibitors, primary screen, biochemical, fluorescence intensity, uHTS; recombinant FAS-TE, OMFH fluorogenic substrate, fluorescence endpoint; inhibition, % at 15 µM; 360,000 tested, 0.67% active; AID 602261, 2012;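 active = compounds whose normalised, plate-corrected inhibition of enzyme fluorescence in the single-dose primary screen is 50% or more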;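 also: 0% = DMSO with enzyme and 100% = substrate without enzyme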
Active calls of the source: *; ? = inconclusive; · = no result shown.

SMILES	M18AAP inhibitor	HDAC3 inh	Rtt109 Vps75	ALR inh	UCH37 DUB inh	FAS TE block
CCN1CCN(C(=O)CS(=O)(=O)Cc2nc(-c3ccccc3C)oc2C)CC1	2	0	-9	-15	-1	-3
CCOC(=O)Cc1csc(C(=NO)C(N)=O)n1	·	·	·	·	3	·
CCC(=O)n1nc(-c2ccccc2)nc1N	-7	-6	-3	5	23*	-7
CCN(CC)c1ccc(C(=C2C=CC(=[N+](CC)CC)C=C2)c2ccc(N(CC)CC)cc2)cc1	·	·	12	·	7	26
CCCNC(=O)CS(=O)(=O)Cc1nc(-c2cccc(OC)c2)oc1C	4	·	1	98*	1	-4
Cc1ccc(NCC(=O)NN=Cc2ccc(-c3cccc(C(F)(F)F)c3)o2)cc1	·	·	·	·	4	·
COc1ccc(C(=O)N2CCCC(Nc3ccc(C)c(C)c3)C2)c(OC)n1 (stereo unspecified)	7	7	0	83*	5	-1
COc1cccc(CNCC(=O)Nc2ccc(N3CCOCC3)cc2)c1	10	2	·	99*	-1	-9
O=C(COc1ccc(C=NNS(=O)(=O)c2ccccc2)cc1)NCc1ccccc1	·	·	·	·	-3	·
COc1ccc(C(=O)Cc2ccc3c(c2)OCO3)c(O)c1	-3	1	0	-2	-9	-11
Cc1ccc(NC(=S)NCC2CCCO2)cc1 (stereo unspecified)	4	-14	1	1	1	-11
CC(C)c1ccc(NC2CCCN(C(=O)c3cccc4nccnc34)C2)cc1 (stereo unspecified)	6	-5	3	66	1	-1
CN(C)S(=O)(=O)c1ccc(C(=O)NC(=O)CSc2ccccc2)cc1	-2	5	-8	7	5	1
CN(C)CCCn1c(SCC(=O)N2c3ccccc3Sc3ccccc32)nc2ccccc2c1=O	-3	-1	?	97*	9	11
Cc1ccc(NCCC(=O)c2cccs2)cc1C	0	-2	0	99*	-1	6
CN(C)CCCn1c(=S)[nH]c2sc3c(c2c1=O)CCCC3	-5	1	1	99*	10	-3
O=C(NC1=C(Nc2ccc(F)cc2)C(=O)c2ccccc2C1=O)c1ccc(Cl)cc1	0	0	2	-59	21*	13
CCn1c(SCC(=O)c2ccccc2)nc2c(c1=O)SC(C)C2 (stereo unspecified)	-3	-9	3	99*	9	14
O=C(O)CC/C(=N\Nc1ccc([N+](=O)[O-])cc1)c1ccccc1	0	10	-3	98*	·	14
Cc1cccc(NNC(=O)C(=O)NNc2cccc(C)c2)c1	-2	-2	-4	98*	3	0
O=[N+]([O-])c1ccccc1/C=C/C=N/n1c(-c2ccccc2F)n[nH]c1=S	12	1	3	98*	·	6
O=C(COC(=O)c1ccc([N+](=O)[O-])o1)NCc1ccc(F)cc1	·	2	-9	-7	25*	-1
Cc1nc2cc(C(=O)O)ccc2s1	30*	1	2	-1	1	-9
CCOc1ccc2nc(SCC(=O)NCc3ccc(S(N)(=O)=O)cc3)sc2c1	0	9	-9	-10	-1	-5
Cc1c(NC(=O)OC(C)C)sc(=S)n1C	-4	4	-9	98*	6	-3
SMILES	M18AAP inhibitor	HDAC3 inh	Rtt109 Vps75	ALR inh	UCH37 DUB inh	FAS TE block
CC(CCc1ccco1)=NNC(=O)CNc1cccc2ccccc12	·	·	·	·	-66	·
O=C1NN(c2ccccc2)C(=O)/C1=C\c1ccccc1	22	5	2	90*	2	-7
CCCCn1c(C)cc(/C=C(\C#N)C(=O)O)c1C	2	5	27	6	13	-9
Cc1cc(-c2n[nH]c(=S)n2N=Cc2cccc(O)c2)n[nH]1	·	·	·	·	3	·
S=c1[nH]nc(-c2cc(-c3ccccc3)n[nH]2)n1N=C/C=C/c1ccco1	·	·	·	·	7	·
CCCc1cc(NC(=O)CCl)n(-c2ccccc2)n1	9	-2	·	97*	5	-5

Compound activity: PubChem BioAssay, several laboratories
